Measurements taken from ChEMBL document CHEMBL1649152, “Pharmacokinetics of hydroxychloroquine and its clinical implications in chemoprophylaxis against malaria caused by Plasmodium vivax” (Antimicrob Agents Chemother, 2009).
Activity calls are given as the source filed them. The calls are words filed in the database; no cut-off is given here.

What was measured:
[1] = Tmax in healthy human at 400 mg, po administered as single dose; type: ADME, organism-based; details: in vivo
How it was run: (§1)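 Six healthy subjects (study Ia), fasted from 10 h before to 4 h after the oral dose; serial plasma sampled up to 314 h. Plasma extracted with diethyl ether, then reversed-phase HPLC on a C18 column with fluorescence detection (ex 320/em 370 nm). Noncompartmental analysis: Cmax and Tmax observed; terminal t1/2 = ln2/λz; AUC by linear-log trapezoidal, AUCinf extrapolated.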

[2] = Cmax in healthy human plasma at 400 mg, po administered as single dose; type: ADME, organism-based; parameters: dose 400 mg, route oral; how it was run: as §1
[3] = Terminal half life in healthy human at 400 mg, po administered as single dose; type: ADME, organism-based; details: in vivo, read-out: beta t1/2 (converted); how it was run: as §1
[4] = AUC (last) in healthy human at 400 mg, po administered as single dose; type: ADME, organism-based; parameters: dose 400 mg, time 0 - last, route oral; details: plasma; how it was run: as §1
[5] = AUC (infinity) in healthy human at 400 mg, po administered as single dose; type: ADME, organism-based; parameters: dose 400 mg, time infinity, route oral; details: plasma; how it was run: as §1
[6] = Apparent oral clearance in healthy human at 400 mg, po administered as single dose; type: ADME, organism-based; details: in vivo
[7] = Apparent peripheral distribution volume in healthy human at 400 mg, po administered as single dose; type: ADME, organism-based; details: in vivo, read-out: Vz/F
Homo sapiens [8] = test: Tmax in healthy human assessed as desethylchloroquine level at 400 mg, po administered as single dose; type: ADME, organism-based; details: in vivo; how it was run: as §1
Homo sapiens [9] = test: Cmax in healthy human plasma assessed as desethylchloroquine level at 400 mg, po administered as single dose; type: ADME, organism-based; parameters: dose 400 mg, route oral; details: in vivo; how it was run: as §1
Homo sapiens [10] = test: Terminal half life in healthy human assessed as desethylchloroquine level at 400 mg, po administered as single dose; type: ADME, organism-based; details: in vivo; how it was run: as §1
Homo sapiens [11] = test: AUC (last) in healthy human assessed as desethylchloroquine level at 400 mg, po administered as single dose; type: ADME, organism-based, Plasma; parameters: dose 400 mg, time 0 - last, route oral; details: in vivo; how it was run: as §1
Homo sapiens [12] = test: AUC (infinity) in healthy human assessed as desethylchloroquine level at 400 mg, po administered as single dose; type: ADME, organism-based, Plasma; parameters: dose 400 mg, route oral, time infinity; details: in vivo; how it was run: as §1
Homo sapiens [13] = test: Ratio of AUC for desethylchloroquine level to AUC for compound in healthy human at 400 mg, po administered as single dose; type: ADME, organism-based; details: in vivo
How it was run: (§2)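 Six healthy volunteers in study Ia, fasted from 10 h before to 4 h after dosing, sampled serially up to 314 h. Plasma was stored at –70°C, ether-extracted from ammonia-alkalinised plasma with an internal standard, and assayed by C18 RP-HPLC with fluorescence (ex 320/em 370 nm). Calibration was 10–2,000 ng/ml for parent and 5–200 ng/ml for DCQ/BDCQ. Metabolite and parent AUCs came from noncompartmental linear-log trapezoidal analysis with λz extrapolation to infinity.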

Homo sapiens [14] = test: Ratio of AUC for bisdesethylchloroquine level to AUC for compound in healthy human at 400 mg, po administered as single dose; type: ADME, organism-based; details: in vivo; how it was run: as §2
Homo sapiens [15] = test: Tmax in healthy human assessed as bisdesethylchloroquine level at 400 mg, po administered as single dose; type: ADME, organism-based; details: in vivo; how it was run: as §1
Homo sapiens [16] = test: Cmax in healthy human plasma assessed as bisdesethylchloroquine level at 400 mg, po administered as single dose; type: ADME, organism-based; parameters: dose 400 mg, route oral; details: in vivo; how it was run: as §1
Homo sapiens [17] = test: Terminal half life in healthy human assessed as bisdesethylchloroquine level at 400 mg, po administered as single dose; type: ADME, organism-based; details: in vivo; how it was run: as §1
Homo sapiens [18] = test: AUC (last) in healthy human assessed as bisdesethylchloroquine level at 400 mg, po administered as single dose; type: ADME, organism-based, Plasma; parameters: dose 400 mg, route oral, time 0 - last; details: in vivo; how it was run: as §1
Homo sapiens [19] = test: AUC (infinity) in healthy human assessed as bisdesethylchloroquine level at 400 mg, po administered as single dose; type: ADME, organism-based, Plasma; parameters: dose 400 mg, time infinity, route oral; details: in vivo; how it was run: as §1
Plasmodium vivax = test: Antimalarial activity against Plasmodium vivax infected in patient assessed as prophylaxis at 400 mg, po once a week

Compound `CCN(CCO)CCCC(C)Nc1ccnc2cc(Cl)ccc12` (stereo not given) [HYDROXYCHLOROQUINE] has a Tmax [1] of 2.4 h, a Cmax [2] of 1220 nM and a half-life [3] of 172 h. For the same compound, the AUC(0-t) [4] was 75.4 µM·h, the AUC(0-inf) [5] was 102 µM·h and the CL/F [6] was 200 mL/min. The Vd/F [7] was 2850 L, the Tmax (Homo sapiens [8]) was 6.1 h and the Cmax (Homo sapiens [9]) was 60 nM. For the same compound, the “beta t1/2” value (Homo sapiens [10]) was 549.9 h, the AUC (Homo sapiens [11]) was 12.2 µM·h and the AUC (Homo sapiens [12]) was 37.7 µM·h. The Ratio (Homo sapiens [13]) was 0.39, the Ratio (Homo sapiens [14]) was 0.63 and the Tmax (Homo sapiens [15]) was 72.8 h. For the same compound, the Cmax (Homo sapiens [16]) was 360 nM, the “beta t1/2” value (Homo sapiens [17]) was 241 h and the AUC (Homo sapiens [18]) was 34 µM·h. For the same compound, the AUC (Homo sapiens [19]) was 53.6 µM·h and the Activity (Plasmodium vivax) was “inactive”.
